Hit rate of the full screen: of about 190,000 compounds, about 200 (0.11%) were called active.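 Rule for the calls: active = inhibition above 80%; inactive = the rest.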 The entries come from a sample that favours actives as a whole.
target: Broad substrate specificity ATP-binding cassette transporter ABCG2 (Homo sapiens) (UniProt Q9UNQ0); assay: blockers of JC-1 export by ABCG2 – multiplex with ABCB1, IgMXP3 cells, flow cytometry, primary screen (AID 1325); conditions: JC-1 efflux, at 6.6 µM, hits give high values;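 note: 0% = DMSO and 100% = nicardipine control wells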
Sequence (Q9UNQ0 whole entry, looked up): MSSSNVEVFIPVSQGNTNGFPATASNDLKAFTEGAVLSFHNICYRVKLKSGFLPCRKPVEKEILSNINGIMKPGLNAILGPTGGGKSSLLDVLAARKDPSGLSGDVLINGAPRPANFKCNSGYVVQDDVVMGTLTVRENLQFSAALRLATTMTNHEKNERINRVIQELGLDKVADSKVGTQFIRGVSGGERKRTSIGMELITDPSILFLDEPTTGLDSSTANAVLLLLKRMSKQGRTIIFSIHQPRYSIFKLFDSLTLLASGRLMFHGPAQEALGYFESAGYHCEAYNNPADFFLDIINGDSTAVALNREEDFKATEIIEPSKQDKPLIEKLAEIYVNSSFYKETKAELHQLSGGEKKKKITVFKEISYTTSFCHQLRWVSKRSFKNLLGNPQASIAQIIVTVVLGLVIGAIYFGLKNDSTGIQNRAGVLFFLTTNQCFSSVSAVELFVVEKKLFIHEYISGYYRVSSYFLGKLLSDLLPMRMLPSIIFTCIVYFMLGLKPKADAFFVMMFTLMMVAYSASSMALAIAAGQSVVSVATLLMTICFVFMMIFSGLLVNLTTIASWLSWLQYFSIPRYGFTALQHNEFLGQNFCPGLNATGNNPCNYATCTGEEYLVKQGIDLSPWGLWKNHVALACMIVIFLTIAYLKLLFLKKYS
In short: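 Assay system – ABCG2 IgMXP3 and barcoded ABCB1 CCRF-Adr cell mix · Input – 3 million cells/mL in well · Reagent – JC-1 fluorescent substrate · Compound – single test compound dose, 6.6 µM final · Timing – 10 min exposure at 25 °C with rotation, no wash · Detection – flow cytometry of retained JC-1 fluorescence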

inhibition, active:
O=C(Cc1c[nH]c2ccccc12)N/N=C/c1cccc(F)c1 88.7%

inhibition, inactive:
Cc1nc(N)c(Br)c(C)c1Br 2.8%, NNc1nc2c(Cl)cccc2s1 -11.1%, Cc1ccc(NC(=S)N(CCN(C)C)Cc2cccs2)cc1C -0.22%, O=C(NCCN1CCOCC1)Nc1cccc(Cl)c1 4.87%, CNC(=O)c1ccsc1NC(=O)c1ccc(S(=O)(=O)N2CCc3ccccc32)cc1 0.15%, CN(Cc1ccccc1)C(=O)CCc1ccccc1 1.98%, NS(=O)(=O)c1ccc(NC(=O)COC(=O)c2ccco2)cc1 10%, CC(Sc1nc2cc(Cl)ccc2s1)C(=O)Nc1ccc2c(c1)OCO2 (configuration not stated) 0%, NC(=O)CCC(NS(=O)(=O)c1ccc(Cl)cc1)C(=O)NCc1ccccc1Cl (configuration not stated) 4.92%, Cc1cc(C)cc(NC(=O)Cn2cnc3c(nnn3Cc3ccc(F)cc3)c2=O)c1 0.29%, COC(=O)c1ccc(CSc2nncn2N)cc1 -1.84%, COc1ccccc1NC(=S)N1CCC(NC(=O)C23CC4CC(CC(C4)C2)C3)CC1 -0.01%, CN1CCCN(C(=O)C2CCCCC2)CC1 3.74%, O=C(Nc1ccc(Br)c2cccnc12)c1ccc(Cn2cc([N+](=O)[O-])cn2)o1 1.01%, Cc1c(Cc2ccccc2)c(=O)oc2cc(OCC(N)=O)ccc12 0.67%, Cn1cc(CN2CCCC(CO)C2)c(-c2ccc(Oc3ccccc3)cc2)n1 (configuration not stated) -1.73%, Cc1cc(NC(=O)CSc2nc3cc(Cl)ccc3c(=O)n2Cc2ccco2)no1 5.22%, COc1ccc(Cl)cc1N(CC(=O)N/N=C/c1ccc(OCC(N)=O)cc1)S(C)(=O)=O 8.83%, CCc1nnc(NC(=O)CSc2nc(SC)ns2)s1 1.21%, O=C(c1cncc(Br)c1)N1CCN(c2ccc([N+](=O)[O-])cc2)CC1 34.2%, O=S(=O)(Nc1ccccn1)c1cccc(S(=O)(=O)c2ccc(Cl)cc2)c1 -0.57%, COc1ccc(-c2[nH]ncc2CN(Cc2nccn2C)C(C)C)cc1F 3.43%, CCN(C(=O)CSc1nnc2ccccn12)C1CCS(=O)(=O)C1 (configuration not stated) 6.4%, COC(=O)Cc1csc(/N=C/c2c(O)n(-c3cccc(C(F)(F)F)c3)c(=O)c3ccccc23)n1 -1.85%, Cc1cc(C)c2[nH]c(=O)c(CN(Cc3ccccc3)C(=S)NCCCN(C)C)cc2c1 54.5%, C=CCNC(=O)CC12CC3CC(C1)CC(CC(=O)NCC=C)(C3)C2 0.78%, COc1ccc(-c2cn(-c3ccc(OC)cc3)c(=S)[nH]2)cc1 6.92%, CC(=O)c1ccc(NC(=O)Nc2ccc([N+](=O)[O-])cc2C)cc1 28.4%, CN1C(=O)/C(=C/C=C2\SCCN2C)OC1=S -0.91%, CCN(C(=O)COC(=O)/C=C/c1nc2ccccc2s1)C1CCS(=O)(=O)C1 (configuration not stated) 1.28%, O=C(NCc1ccccc1Cl)C1CCC(CNc2c(N3CCCCC3)c(=O)c2=O)CC1 (configuration not stated) 0%, C/C(=C/C(=O)N1CCN(C)CC1)C(=O)O 4.35%, Cc1c(Cl)cccc1NC(=S)N(Cc1ccccc1)Cc1cccnc1 3.04%, CCc1nnc(NC(=O)c2cccc(S(=O)(=O)N(C)c3ccc(OC)cc3)c2)s1 3.19%, S=c1[nH]nc(NCCc2ccccc2)s1 0.35%, CCCOC(=O)Nc1sc2c(c1C(=O)OCC)CCC2 31.4%, CCOc1cc(/C=N/NC(=O)c2ccc(CSc3nncn3C)cc2)ccc1OCC(=O)N1CCOCC1 -0.51%, Nn1c(SCC(=O)Nc2nccs2)nncc1=O 0.11%, CCOC(=O)c1c(NC(=O)c2ccc(Br)o2)sc2c1CCCC2 14.6%, Cc1ccc(S(=O)(=O)NCCc2nnc3ccc(SCc4cccnc4)nn23)cc1 0.68%, Cc1ccc(OCC(=O)NNC(=S)NCc2ccccc2)cc1 -1.33%, CCO/N=C(/C)c1c(O)cc(-c2ccccc2)n(-c2ccccc2)c1=O 32.1%, CC(C)NC(=S)NN=C1CCCCCCCCCCC1 5.8%, O=C1OCC2=C1C(c1ccccc1)CC(=O)N2c1cccc(F)c1 (configuration not stated) 10.8%, CC1(C)CC(=O)C2=C(C1)Nc1cc(C(=O)c3ccccc3)ccc1NC2c1ccccn1 (configuration not stated) 1.87%, CCOc1ccc(NC(=O)c2cc(C)nc3ccccc23)cc1 4.37%, Cc1nn(CC(=O)Nc2ccc3c(c2)OCO3)c(C)c1[N+](=O)[O-] 11.5%, O=C(Oc1cccc(N2C(=O)C3C4c5ccccc5C(c5ccccc54)C3C2=O)c1)c1ccco1 (configuration not stated) 0.99%, CC(C)CNC(=O)C(=O)NCc1ccccc1 7.35%, O=C(/C=C/c1ccc([N+](=O)[O-])cc1)NCCSCc1ccco1 54.6%, Cc1cc(C)n(CC(O)CN(c2ccccc2)S(=O)(=O)c2ccc3ccccc3c2)n1 (configuration not stated) 16.1%, CCOc1ccc(CN2CCN(Cc3ccon3)CC2CCO)cc1 (configuration not stated) -2.99%, CN(C)c1ccc(/C=N/Nc2cc(N3CCOCC3)nc(N3CCOCC3)n2)cc1 5.63%, Cn1c(=O)c2c(nc(N/N=C/c3cccs3)n2Cc2ccc(Br)cc2)n(C)c1=O 8.74%, COc1ccc(CN(C)C(C)C(=O)NC2CCCc3ccccc32)cc1 (configuration not stated) 6.36%, Cn1nc(C(F)(F)F)c2cc(C(=O)N3CCOCC3)sc21 0.03%, CCC(CC)c1nnc(NC(=O)c2nn(C)c(=O)c3ccccc23)s1 6.7%, Cc1ccc(C)c(NS(=O)(=O)c2ccc(OCC(=O)NCc3cccnc3)cc2)c1 0.12%, CC(CNC(=O)c1ccc(N)cc1)NC(=O)c1ccc(N)cc1 (configuration not stated) -4.01%, CCOC(=O)c1sc(=NC(=O)/C=C/c2cccs2)n(C)c1C 2.28%, COc1cc(N2C(=O)c3ccccc3C2=O)c(Cl)cc1C(=O)OCC(=O)N1CCOCC1 2.21%, C#CCOCCOCCOCCNc1nc(N2CCN(C(=O)[C@H](Cc3ccc(O)cc3)n3cc(C(N)CC(C)C)nn3)CC2)nc(N2CCN(C(=O)[C@H](CCC(=O)O)n3cc(C(N)[C@H](C)CC)nn3)CC2)n1 (some centres not stated) -1.91%, CCSc1sc(CC)cc1C=O 3.95%, CCNS(=O)(=O)c1ccc(NC(=O)c2cncc(Br)c2)cc1 19.8%, COc1cccc(NC(=O)CC(c2ccc(OC(C)C)cc2)c2ccccc2OC)c1 (configuration not stated) 10.9%, CN(C)c1ccc(C=C2C(=O)OC3(CCCC3)OC2=O)cc1 0.11%, CCc1ccc(Oc2nc([N+](=O)[O-])nn2C)cc1 1.08%, Cc1ccc(OCc2nnc(SC3CCc4ccccc4C3=O)n2C)cc1 (configuration not stated) 1.34%, CCOC(=O)C1=C(CC)Nc2ccccc2N=C1N 0.61%, COc1ccccc1NC(=O)/C=C/C(=O)O 3.21%, COc1ccc(CC(=O)NCc2nnc(SCC(=O)Nc3nccs3)n2C)cc1 0.7%, COc1ccc(CN2CCCC(C(=O)c3ccc(Cl)cc3)C2)cc1Cn1cncn1 (configuration not stated) 2.66%, CC(C)C(c1nnnn1C(C)(C)C)N1CCN(Cc2cccnc2)CC1 (configuration not stated) 1.7%, CC(=O)NC1C(Oc2ccc(C=O)cc2)OC(COC(C)=O)C(OC(C)=O)C1OC(C)=O (configuration not stated) 0.63%, CCNC(=O)CC1C(=O)N(c2ccc(OC)cc2)C(=S)N1CCc1ccncc1 (configuration not stated) -0.76%, CC(C)N(C)C(=O)CCc1nnc(CCc2c[nH]c3ccccc23)o1 5.03%, Cc1cccc(N2C(=O)SC(SC(=Nc3ccccc3)Nc3ccccc3)C2=O)c1 (configuration not stated) 0.89%, COc1ccccc1CN(C)c1nnnn1-c1ccccc1 -0.06%, CCC1=NN(C(=O)Cc2ccc([N+](=O)[O-])cc2)C(O)(c2ccc(Br)cc2)C1 (configuration not stated) 5.42%, O=C(CSc1ccc(-c2ccco2)nn1)NCc1ccc2c(c1)OCO2 0.73%, Cc1ccc(N2C(=O)SC(N(CC(=O)O)c3ccc(C)cc3)C2=O)cc1 (configuration not stated) 1.16%, CCN=c1sc(C(=O)Nc2ccccc2)c(C)n1CC 3.73%, CCOC(=O)c1ccc(NC(=S)Nc2cc(C)cc(C)n2)cc1 11.7%, O=C(Cc1ccc(F)cc1)N/N=C/c1ccc2c(c1)OCO2 10.1%, COCCCNC(=O)CNC(=S)N(Cc1cc(OC)c(OC)c(OC)c1)C1CCCC1 -0.12%, COc1ccc(CN(C)Cc2nc3cc(OC)c(OC)cc3c(=O)[nH]2)c(OC)c1 3.26%, COc1ccccc1-c1nnc(NC(=O)c2ccc3ncsc3c2)o1 -4.46%, Cc1[nH]c2ccccc2c1/C=N/NC(=O)CNC(=O)c1ccc2c(c1)OCO2 0.16%, O=C(Nc1ccccc1C(=O)O)c1cc(S(=O)(=O)N2CCCCC2)cs1 -0.42%, C/C(=N/O)c1ccc(N2C(=O)C3C4C=CC(C3C2=O)C2C3C(=O)N(c5ccc(/C(C)=N/O)cc5)C(=O)C3C42)cc1 (configuration not stated) -1.72%, C=CCNC(=O)/C=C/c1ccc(C(C)C)cc1 3.56%

Reference: PubChem BioAssay AID1325 (NMMLSC, 2008)
